Where two headings read alike, the source gives them in different places.
How the values were obtained:
143B = experiment: MTT cytotoxicity assay, 143B cells; format: cell-based, human; conditions: 72 h, read-out: cytotoxic activity IC50
In short: (§1)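 Human osteosarcoma cells (from ATCC) were seeded at 5 × 10^3 per well and left to attach overnight at 37 °C, 5% CO2. They were then exposed to test compound for 72 h. Medium was replaced with 0.5 mg/mL MTT in culture medium for 2 h at 37 °C, and formazan was dissolved in DMSO. OD was read at 570 nm, survival was calculated as % of untreated control OD, and runs were done in triplicate.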

MNNG/HOS = experiment: MTT cytotoxicity assay, MNNG/HOS cells; format: cell-based, human; conditions: 72 h, read-out: cytotoxic activity IC50
In short: as §1

U2OS = experiment: MTT cytotoxicity assay, U2OS cells; format: cell-based, human; conditions: 72 h, read-out: cytotoxic activity IC50
In short: as §1

SaOS-2 = experiment: MTT cytotoxicity assay, SaOS-2 cells; format: cell-based, human; conditions: read-out: cytotoxic activity IC50
In short: as §1

[1] = system: osteosarcoma cancer cell lines (MNNG/HOS, U2OS, 143B, SaOS-2); experiment: MTT cytotoxicity, summary over osteosarcoma cell lines; format: cell-based, human; conditions: for IC50: Homo sapiens, 72 h, read-out: IC50 range against all OS cell lines
In short: as §1

[2] = MTT cell viability, normal osteoblast cells hFOB 1.19; format: cell-based, human; conditions: human, hFOB 1.19 normal osteoblast cells
In short: (§2)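 Normal human osteoblasts (hFOB 1.19, from ATCC) were exposed to test compound at 0.1, 1.0, 10.0 and 100.0 μM for 72 h. Viability was read by MTT: 0.5 mg/mL for 2 h at 37 °C, DMSO solubilisation, OD at 570 nm. Values are expressed relative to untreated control set at 100%, as mean ± SD (n = 3).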

hFOB 1.19 = experiment: as above; format: cell-based, human; conditions: at the tested concentrations (0.1-100 μM), in words
In short: as §2

human IMPDH1 = human IMPDH1 (Homo sapiens, UniProt P20839); experiment: IMPDH1 inhibitory assay; format: biochemical
human IMPDH2 = human IMPDH2 (Homo sapiens, UniProt P12268); experiment: IMPDH2 inhibitory assay; format: biochemical

Chain of human IMPDH1 (P20839 whole entry): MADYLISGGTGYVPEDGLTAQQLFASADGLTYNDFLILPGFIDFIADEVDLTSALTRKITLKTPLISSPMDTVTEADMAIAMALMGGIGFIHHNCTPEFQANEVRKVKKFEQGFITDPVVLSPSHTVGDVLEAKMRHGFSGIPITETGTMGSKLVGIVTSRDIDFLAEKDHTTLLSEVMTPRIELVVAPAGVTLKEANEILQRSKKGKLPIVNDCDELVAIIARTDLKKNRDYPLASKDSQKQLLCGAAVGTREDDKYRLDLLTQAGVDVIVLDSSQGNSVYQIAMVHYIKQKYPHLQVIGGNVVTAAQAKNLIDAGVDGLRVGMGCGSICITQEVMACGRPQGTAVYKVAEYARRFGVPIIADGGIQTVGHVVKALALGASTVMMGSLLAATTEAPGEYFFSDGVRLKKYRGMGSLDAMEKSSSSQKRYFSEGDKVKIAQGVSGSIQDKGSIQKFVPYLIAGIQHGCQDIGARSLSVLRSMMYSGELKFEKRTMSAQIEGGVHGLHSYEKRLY

Work on COc1c(C)c2c(c(O[Si](C)(C)C(C)(C)C)c1C/C=C(\C)CCC(=O)O[Si](C)(C)C(C)(C)C)C(=O)OC2 [Compound 2a, tert-Butyldimethylsilyl (E)-6-(4-((tert-Butyldimethylsilyl)oxy)-6-methoxy-7-methyl-3-oxo-1,3-dihydroisobenzofuran-5-yl)-4-methylhex-4-enoate] yielded an IC50 (143B; Homo sapiens, 143B) of 4.12 ± 0.28 µM, an IC50 (MNNG/HOS; Homo sapiens, HOS) of 1.36 ± 0.76 µM and an IC50 (U2OS; Homo sapiens, U2OS) of 3.8 ± 0.88 µM. It also gave an IC50 (SaOS-2; Homo sapiens, SAOS-2, 72 h) of 5.43 ± 2.87 µM and an IC50 [1] of 1.36 to 5.43 µM.

Molecule COc1c(C)c2c(c(O[Si](c3ccccc3)(c3ccccc3)C(C)(C)C)c1C/C=C(\C)CCC(=O)O[Si](c1ccccc1)(c1ccccc1)C(C)(C)C)C(=O)OC2 [Compound 2b, tert-Butyldiphenylsilyl (E)-6-(4-((tert-Butyldiphenylsilyl)oxy)-6-methoxy-7-methyl-3-oxo-1,3-dihydroisobenzofuran-5-yl)-4-methylhex-4-enoate] has an IC50 (143B; Homo sapiens, 143B) of 5.85 ± 0.54 µM, an IC50 (MNNG/HOS; Homo sapiens, HOS) of 1.18 ± 0.74 µM and an IC50 (U2OS; Homo sapiens, U2OS) of 2.52 ± 0.96 µM. The IC50 (SaOS-2; Homo sapiens, SAOS-2, 72 h) was 5.8 ± 1.15 µM and the IC50 [1] was 1.18 to 5.85 µM.

With COc1c(C)c2c(c(O[Si](C(C)C)(C(C)C)C(C)C)c1C/C=C(\C)CCC(=O)O[Si](C(C)C)(C(C)C)C(C)C)C(=O)OC2 [Compound 2c, Triisopropylsilyl (E)-6-(6-Methoxy-7-methyl-3-oxo-4-((triisopropylsilyl)oxy)-1,3-dihydroisobenzofuran-5-yl)-4-methylhex-4-enoate] the IC50 (143B; Homo sapiens, 143B) was 63.1 ± 3.2 µM, the IC50 (MNNG/HOS; Homo sapiens, HOS) was 6.82 ± 3.51 µM and the IC50 (U2OS; Homo sapiens, U2OS) was 24.43 ± 0.04 µM. For the same molecule, the IC50 (SaOS-2; Homo sapiens, SAOS-2, 72 h) was 17.4 ± 9.03 µM and the IC50 [1] was 6.82 to 63.9 µM.

Molecule COc1c(C)c2c(c(O)c1C/C=C(\C)CCC(=O)O[Si](c1ccccc1)(c1ccccc1)c1ccccc1)C(=O)OC2 [Compound 2d, Triphenylsilyl (E)-6-(4-Hydroxy-6-methoxy-7-methyl-3-oxo-1,3-dihydroisobenzofuran-5-yl)-4-methylhex-4-enoate] has an IC50 (143B; Homo sapiens, 143B) of 1.65 ± 0.26 µM, an IC50 (MNNG/HOS; Homo sapiens, HOS) of 0.64 ± 0.15 µM and an IC50 (U2OS; Homo sapiens, U2OS) of 1.01 ± 0.4 µM. For the same molecule, the IC50 (SaOS-2; Homo sapiens, SAOS-2, 72 h) was 2.27 ± 0.68 µM, the viability at 72 h, 0.1 µM [2] was 93.9 ± 1.01% and the viability at 72 h, 1 µM [2] was 92 ± 1.78%. The viability at 72 h, 10 µM [2] was 84.5 ± 2.95%, the viability at 72 h, 100 µM [2] was 73.3 ± 1.39% and the “cytotoxicity to human normal osteoblast cells (hFOB 1.19)” value (hFOB 1.19) was “low cytotoxicity”. For the same molecule, the Ki (human IMPDH1; read-out: Ki,app (apparent tight-binding inhibition constant), IMPDH1, IMP 100 μM, NAD+ 200 μM, NO = No inhibition observed) was > 100 µM, the Ki (human IMPDH2) was 1.8 µM and the “fold more potent than carbon compound 2e” value ([1]; 143B and SaOS cell lines, versus 2e) was 2 to 3 fold. It also gave an IC50 [1] of 0.64 to 2.27 µM.

Molecule COc1c(C)c2c(c(O)c1C/C=C(\C)CCC(=O)OC(c1ccccc1)(c1ccccc1)c1ccccc1)C(=O)OC2 [Compound 2e, Trityl (E)-6-(4-Hydroxy-6-methoxy-7-methyl-3-oxo-1,3-dihydroisobenzofuran-5-yl)-4-methylhex-4-enoate] has an IC50 (143B; Homo sapiens, 143B) of 5.13 ± 1.1 µM, an IC50 (MNNG/HOS; Homo sapiens, HOS) of 0.68 ± 0.11 µM and an IC50 (U2OS; Homo sapiens, U2OS) of 0.98 ± 0.035 µM. For the same molecule, the IC50 (SaOS-2; Homo sapiens, SAOS-2, 72 h) was 4.83 ± 0.5 µM and the IC50 [1] was 0.68 to 5.13 µM.

COc1c(C)c2c(c(O[Si](C)(C)C(C)(C)C)c1C/C=C(\C)CCC(=O)O)C(=O)OC2 [Compound 3a, (E)-6-(4-((tert-Butyldimethylsilyl)oxy)-6-methoxy-7-methyl-3-oxo-1,3-dihydroisobenzofuran-5-yl)-4-methylhex-4-enoic acid] gave an IC50 (143B; Homo sapiens, 143B) of 3.9 ± 0.76 µM, an IC50 (MNNG/HOS; Homo sapiens, HOS) of 0.86 ± 0.2 µM and an IC50 (U2OS; Homo sapiens, U2OS) of 2.31 ± 1.26 µM. For the same molecule, the IC50 (SaOS-2; Homo sapiens, SAOS-2, 72 h) was 4.55 ± 2.6 µM.

COc1c(C)c2c(c(O[Si](C(C)C)(C(C)C)C(C)C)c1C/C=C(\C)CCC(=O)O)C(=O)OC2 [Compound 3c, (E)-6-(6-Methoxy-7-methyl-3-oxo-4-((triisopropylsilyl)oxy)-1,3-dihydroisobenzofuran-5-yl)-4-methylhex-4-enoic acid] gave an IC50 (143B; Homo sapiens, 143B) of 6.31 ± 0.4 µM, an IC50 (MNNG/HOS; Homo sapiens, HOS) of 2.68 ± 1.02 µM and an IC50 (U2OS; Homo sapiens, U2OS) of 3.75 ± 1.06 µM. It also gave an IC50 (SaOS-2; Homo sapiens, SAOS-2, 72 h) of 5.44 ± 0.82 µM.

For COc1c(C)c2c(c(O)c1C/C=C(\C)CCC(=O)O[Si](c1ccccc1)(c1ccccc1)C(C)(C)C)C(=O)OC2 [Compound 4b, tert-Butyldiphenylsilyl (E)-6-(4-Hydroxy-6-methoxy-7-methyl-3-oxo-1,3-dihydroisobenzofuran-5-yl)-4-methylhex-4-enoate], the IC50 (143B; Homo sapiens, 143B) was 6.8 ± 1.41 µM, the IC50 (MNNG/HOS; Homo sapiens, HOS) was 13 ± 4.24 µM and the IC50 (U2OS; Homo sapiens, U2OS) was 1.85 ± 0.07 µM. The IC50 (SaOS-2; Homo sapiens, SAOS-2, 72 h) was 1.85 ± 0.35 µM.

In the case of COc1c(C)c2c(c(O)c1C/C=C(\C)CCC(=O)O[Si](C(C)C)(C(C)C)C(C)C)C(=O)OC2 [Compound 4c, Triisopropylsilyl (E)-6-(4-Hydroxy-6-methoxy-7-methyl-3-oxo-1,3-dihydroisobenzofuran-5-yl)-4-methylhex-4-enoate], the IC50 (143B; Homo sapiens, 143B) is reported as 35 ± 9.9 µM, the IC50 (MNNG/HOS; Homo sapiens, HOS) is reported as 5.7 ± 0.71 µM and the IC50 (U2OS; Homo sapiens, U2OS) is reported as 0.92 µM. It also gave an IC50 (SaOS-2; Homo sapiens, SAOS-2, 72 h) of 5.5 ± 1.51 µM.

Work on COc1c(C)c2c(c(O[Si](c3ccccc3)(c3ccccc3)C(C)(C)C)c1C/C=C(\C)CCC(=O)ON1C(=O)c3ccccc3C1=O)C(=O)OC2 [Compound 5a, 1,3-Dioxoisoindolin-2-yl (E)-6-(4-((tert-Butyldiphenylsilyl)oxy)-6-methoxy-7-methyl-3-oxo-1,3-dihydroisobenzofuran-5-yl)-4-methylhex-4-enoate] yielded an IC50 (143B; Homo sapiens, 143B) of 31 ± 1.41 µM, an IC50 (MNNG/HOS; Homo sapiens, HOS) of 19.5 ± 3.54 µM and an IC50 (U2OS; Homo sapiens, U2OS) of 10.2 ± 3.89 µM. For the same molecule, the IC50 (SaOS-2; Homo sapiens, SAOS-2, 72 h) was 12 µM.

With COc1ccc(CCOC(=O)CC/C(C)=C/Cc2c(OC)c(C)c3c(c2O[Si](c2ccccc2)(c2ccccc2)C(C)(C)C)C(=O)OC3)cc1 [Compound 5c, 4-Methoxyphenethyl (E)-6-(4-((tert-Butyldiphenylsilyl)oxy)-6-methoxy-7-methyl-3-oxo-1,3-dihydroisobenzofuran-5-yl)-4-methylhex-4-enoate] the IC50 (143B; Homo sapiens, 143B) was 14.5 ± 4.95 µM, the IC50 (MNNG/HOS; Homo sapiens, HOS) was 43.5 ± 2.12 µM and the IC50 (U2OS; Homo sapiens, U2OS) was 10.2 ± 1.06 µM. The IC50 (SaOS-2; Homo sapiens, SAOS-2, 72 h) was 39.5 ± 0.71 µM.

Molecule COc1c(C)c2c(c(O)c1C/C=C(\C)CCC(=O)ON1C(=O)c3ccccc3C1=O)C(=O)OC2 [Compound 6a, 1,3-Dioxoisoindolin-2-yl (E)-6-(4-Hydroxy-6-methoxy-7-methyl-3-oxo-1,3-dihydroisobenzofuran-5-yl)-4-methylhex-4-enoate] has an IC50 (143B; Homo sapiens, 143B) of 4.85 ± 1.48 µM, an IC50 (U2OS; Homo sapiens, U2OS) of 1.38 ± 0.6 µM and an IC50 (SaOS-2; Homo sapiens, SAOS-2, 72 h) of 6.9 µM.

Molecule COc1c(C)c2c(c(O)c1C/C=C(\C)CCC(=O)OCCc1ccc(F)cc1)C(=O)OC2 [Compound 6b, 4-Fluorophenethyl (E)-6-(4-Hydroxy-6-methoxy-7-methyl-3-oxo-1,3-dihydroisobenzofuran-5-yl)-4-methylhex-4-enoate] has an IC50 (143B; Homo sapiens, 143B) of 2 ± 0.14 µM, an IC50 (U2OS; Homo sapiens, U2OS) of 7 ± 2.12 µM and an IC50 (SaOS-2; Homo sapiens, SAOS-2, 72 h) of 5.75 ± 1.06 µM.

For COc1ccc(CCOC(=O)CC/C(C)=C/Cc2c(O)c3c(c(C)c2OC)COC3=O)cc1 [Compound 6c, 4-Methoxyphenethyl (E)-6-(4-Hydroxy-6-methoxy-7-methyl-3-oxo-1,3-dihydroisobenzofuran-5-yl)-4-methylhex-4-enoate], the IC50 (143B; Homo sapiens, 143B) was 2.6 ± 0.28 µM, the IC50 (MNNG/HOS; Homo sapiens, HOS) was 38 ± 11.3 µM and the IC50 (U2OS; Homo sapiens, U2OS) was 7.35 ± 1.63 µM. For the same molecule, the IC50 (SaOS-2; Homo sapiens, SAOS-2, 72 h) was 9 ± 1.41 µM.

COc1c(C)c2c(c(O)c1C/C=C(\C)CCC(=O)O)C(=O)OC2 [MPA 1, Mycophenolic acid, reference compound] showed an IC50 (143B; Homo sapiens, 143B) of 1.55 ± 0.49 µM, an IC50 (MNNG/HOS; Homo sapiens, HOS) of 0.64 ± 0.08 µM and an IC50 (U2OS; Homo sapiens, U2OS) of 0.68 ± 0.04 µM. It also gave an IC50 (SaOS-2; Homo sapiens, SAOS-2, 72 h) of 4 ± 0.28 µM, a viability at 72 h, 0.1 µM [2] of 74.3 ± 4.24% and a viability at 72 h, 1 µM [2] of 20.1 ± 1.41%. The viability at 72 h, 10 µM [2] was 7.13 ± 0.67%, the viability at 72 h, 100 µM [2] was 3.38 ± 3.4% and the Ki (human IMPDH1) was 0.136 µM. The IC50 [1] was 0.64 to 4 µM.

“(E)-6-(4-((tert-Butyldimethylsilyl)oxy)-6-methoxy-7-methyl-3-oxo-1,3-dihydroisobenzofuran-5-yl)-4-methylhex-4-enoic acid [Compound 3b]” showed an IC50 (143B; 143B cells, MTT) of 4.74 ± 0.76 µM, an IC50 (MNNG/HOS; MNNG cells, MTT) of 1.15 ± 0.35 µM and an IC50 (U2OS; U2OS cells, MTT) of 2.96 ± 2.32 µM. It also gave an IC50 (SaOS-2; SaOS cells, MTT, 72 h) of 4.58 ± 1.05 µM.

From PMC11843339 (ACS Bio & Med Chem Au, 2024)
